Activity calls are given as the source filed them. No cut-off for these calls is given here.

The record followed here is ChEMBL document CHEMBL4425150, “l-Cystine Diamides as l-Cystine Crystallization Inhibitors for Cystinuria” (J Med Chem, 2016).

Data set [1] relates to Cystine. Description: Inhibition of hexagonal L-cystine plate crystal growth assessed as step velocity for crystal growth rate at 45 uM after 25 mins by atomic force microscopic analysis relative to control. Summed up: (§1)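 In situ AFM of step velocity on {100} steps of hexagonal L-cystine crystals in aqueous 2 mM L-cystine, with additive at 15, 30 or 45 μM. Result expressed as V/V0, where V0 is the velocity measured first without additive; the value is a range.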

In data set [2] the test system is Cystine. Nature of the data set: Inhibition of hexagonal L-cystine plate crystal growth assessed as step velocity for crystal growth rate at 30 uM after 25 mins by atomic force microscopic analysis relative to control. Summed up:
as §1

The test system of data set [3] is Cystine. Description: Inhibition of hexagonal L-cystine plate crystal growth assessed as step velocity for crystal growth rate at 15 uM after 25 mins by atomic force microscopic analysis relative to control. Summed up:
as §1

Data set [4] can be described thus: Half life in pH 7.4 phosphate buffered saline at 100 uM at 37 degC by LC-MS/MS analysis. Type of data set: physicochemical. Conditions: buffer, pH 7.4, 100 µM. Summed up: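 Compound incubated in pH 7.4 phosphate buffered saline at 37 °C. Disappearance of parent followed over time by LC-MS, and half-life derived from that.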
Data set [5] is described as follows: Drug level in 129/C57BL6 mouse urine at 29.3 umol/kg, po administered daily through gavage for 1 week measured 4 hrs post last dose by LC-MS/MS analysis. It counts as ADME, organism-based. Conditions: read-out: Drug uptake. Summed up:
(§2)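 Male mice, wild-type or Slc3a1 knockout, 4–5 per group, dosed by daily oral gavage at 29.3 μmol/kg for 1 week. Urine from each mouse collected individually over the 4 h right after the last dose. Compound in urine quantified by LC-MS/MS; pre-dose urine also tested.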

Data set [6] relates to Cystine. Nature of the data set: Inhibition of L-cystine crystallization assessed as concentration required to double metastable supersaturation range of L-cystine after 72 hrs by OPA/NBC derivatization based fluorescence assay. Summed up: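 Test solution (5 μL) added to 500 μL supersaturated L-cystine, then held at 25 °C for 72 h and centrifuged (10000 rpm, 4 min). Supernatant diluted 2-fold, reduced with DTT (rt, 10 min), alkylated with iodoacetic acid (rt, 15 min), then derivatized with OPA/NBC (3 min). Fluorescence read at Ex 355/Em 460 nm gives L-cystine concentration. EC2x is the inhibitor concentration doubling the lower-plateau L-cystine level.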

The nature of data set [7]: Drug level in SLC3A1 knock out 129/C57BL6 mouse urine at 29.3 umol/kg, po administered daily through gavage for 1 week measured 4 hrs post last dose by LC-MS/MS analysis. Type of data set: ADME, organism-based. The following applies: read-out: Drug uptake. Summed up:
as §2

Data set [8] relates to Cystine. Description: Potency index, ratio of L-cystine dimethyl ester concentration to compound concentration required to double metastable supersaturation range of L-cystine. Summed up:
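Ratio is the EC2x of L-cystine dimethyl ester divided by the compound's EC2x. EC2x came from 72 h incubation at 25 °C in supersaturated L-cystine, with supernatant L-cystine measured by OPA/NBC fluorescence.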

Data set [9] has as its system Cystine. Description: Inhibition of hexagonal L-cystine plate crystal growth assessed as reduction in crystal mass yield at 15 to 45 uM after 25 mins by atomic force microscopic analysis.
The subject of data set [10] is Cystine. Description: Inhibition of hexagonal L-cystine plate crystal growth assessed as induction of plate to rod crystal morphology at 15 to 45 uM after 25 mins by atomic force microscopic analysis.
The test system of data set [11] is Cystine. Nature of the data set: Inhibition of L-cystine stone formation in SLC3A1 knock out 129/C57BL6 mouse model of cystinuria at 29.3 umol/kg, po administered daily through gavage for 4 weeks. Type of data set: functional, organism-based. Summed up: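 Male Slc3a1 knockout mice, groups of six or seven, dosed by daily gavage at 29.3 μmol/kg for 4 weeks. A parallel control group of seven mice received water only. Read-out is the fraction of mice forming stones.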

On to `CN1CCN(C(=O)[C@@H](N)CSSC[C@H](N)C(=O)N2CCN(C)CC2)CC1.Cl.Cl.Cl.Cl`, for which the Ratio in the data set on Cystine [1] was 0.3 to 0.4; with Cystine [2], 0.32 to 0.5; in the data set with Cystine [3] it was 0.52 to 0.66; in the data set on Cystine [8] it was 24.5. Besides, the t1/2 in data set [4] was 19.8 days. For the same compound, the concentration at 4 h in [5] is 2100 nM; in data set [7], 7.59 µM. The CD with Cystine [6] came out at 0.26 µM. Also, the inhibition entry with Cystine [9], with Cystine [10] and with Cystine [11] was “Active” in each case.

As for `Cl.Cl.N[C@@H](CSSC[C@H](N)C(=O)N1CCOCC1)C(=O)N1CCOCC1`, the Ratio with Cystine [1] is 0.29 to 0.53; with Cystine [2], 0.34 to 0.58; in the data set on Cystine [3], 0.44 to 0.65; with Cystine [8], 7.4. The same compound returned a t1/2 in data set [4] of 46.2 days. In addition, in the data set on Cystine [6], the CD amounted to 0.86 µM. Also, in [7], the concentration at 4 h was found to be 2.09 µM. Moreover, the inhibition result in the data set with Cystine [9] and with Cystine [10] was “Active” in each case. Also, the inhibition result in the data set with Cystine [11] was “inactive”.

For `COC(=O)[C@@H](N)CSSC[C@H](N)C(=O)OC`, the Ratio lay within 0.21 to 0.48 in the data set on Cystine [1], 0.27 to 0.54 in the data set on Cystine [2] and 0.4 to 0.65 in the data set with Cystine [3]. Besides, in [4], the t1/2 amounted to 0.11 days. The CD in the data set with Cystine [6] is 6.37 µM. The inhibition result with Cystine [9] and in the data set on Cystine [10] was “Active” in each case.
